Consider eight compounds from ChEMBL document CHEMBL1128345, “Derivatives of 2-[[N-(Aminocarbonyl)-N-hydroxyamino]methyl]-1,4- benzodioxan as orally active 5-lipoxygenase inhibitors” (J Med Chem, 1995).

Data set [1] concerns the target T1, Polyunsaturated fatty acid 5-lipoxygenase (Homo sapiens) (UniProt P09917).
T1 sequence (whole entry): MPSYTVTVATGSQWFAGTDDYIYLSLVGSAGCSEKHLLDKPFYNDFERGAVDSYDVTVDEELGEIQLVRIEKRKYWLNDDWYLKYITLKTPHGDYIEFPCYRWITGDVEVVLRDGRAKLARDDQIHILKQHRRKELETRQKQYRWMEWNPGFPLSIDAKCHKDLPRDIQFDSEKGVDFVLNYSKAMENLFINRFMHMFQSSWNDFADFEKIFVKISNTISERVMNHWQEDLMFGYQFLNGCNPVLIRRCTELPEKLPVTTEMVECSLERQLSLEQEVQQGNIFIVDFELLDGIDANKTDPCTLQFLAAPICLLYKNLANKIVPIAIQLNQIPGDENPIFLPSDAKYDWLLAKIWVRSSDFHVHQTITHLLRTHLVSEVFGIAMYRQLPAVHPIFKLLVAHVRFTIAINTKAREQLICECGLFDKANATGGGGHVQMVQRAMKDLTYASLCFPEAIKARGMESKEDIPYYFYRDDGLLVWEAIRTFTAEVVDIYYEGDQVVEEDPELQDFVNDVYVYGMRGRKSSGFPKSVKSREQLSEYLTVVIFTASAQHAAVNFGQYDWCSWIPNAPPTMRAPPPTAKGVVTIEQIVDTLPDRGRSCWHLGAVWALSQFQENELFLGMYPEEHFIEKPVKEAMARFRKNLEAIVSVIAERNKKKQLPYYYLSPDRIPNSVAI
Briefly: Ex vivo inhibition of 5-lipoxygenase was determined by the measurement of A-23187-stimulated LTB4 production in dog blood at 0.5h, following intravenous administration at the dose of 1.0 mg/kg. In kind it is functional, organism-based. Set-up: dose 1 mg/kg. Conditions: Canis lupus familiaris, target entry is the homologue from another species. The method in brief:
(§1)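 Dogs received a single iv dose. Whole blood was sampled at the stated time after dosing and stimulated ex vivo with calcium ionophore A23187. LTB4 was quantitated by radioimmunoassay. Percent inhibition was calculated against each animal's pre-dose LTB4 value. One to three experiments were run per dose.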

The target of data set [2] is T1, Polyunsaturated fatty acid 5-lipoxygenase (Homo sapiens). Briefly: Ex vivo inhibition of 5-lipoxygenase was determined by the measurement of A-23187-stimulated LTB4 production in dog blood at 9.0h, following intravenous administration at the dose of 1.0 mg/kg. The format is functional, organism-based. Set-up: dose 1 mg/kg. To be noted: Canis lupus familiaris, target entry is the homologue from another species. The method in brief:
as §1

For data set [3] the target is unchanged. Briefly: Ex vivo inhibition of 5-lipoxygenase was determined by the measurement of A-23187-stimulated LTB4 production in dog blood at 1.0h, following intravenous administration at the dose of 1.0 mg/kg. The format is functional, organism-based. Also noted: dose 1 mg/kg. To be noted: Canis lupus familiaris, target entry is the homologue from another species. The method in brief: as §1

Data set [4] shares this target. Briefly: Ex vivo inhibition of 5-lipoxygenase was determined by the measurement of A-23187-stimulated LTB4 production in dog blood at 0.25h, following intravenous administration at the dose of 1.0 mg/kg. In kind it is functional, organism-based. Set-up: dose 1 mg/kg. To be noted: Canis lupus familiaris, target entry is the homologue from another species. The method in brief:
(§2)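 Dog ex vivo assay: compound given as a single iv dose. Whole blood drawn at set times after dosing was stimulated ex vivo with calcium ionophore A23187. LTB4 was quantitated by radioimmunoassay. Percent inhibition at each time point was calculated against the LTB4 value before dosing. n = 1–3 experiments per compound.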

Data set [5] is described as follows: Duration of action was defined as the period of time from maximum inhibition of A-23187-stimulated LTB4 formation to the time where 50% of maximum inhibition is reached. The method in brief:
(§3)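 Dogs got a single iv or oral dose. Whole blood was drawn at set times afterwards and stimulated ex vivo with the calcium ionophore A23187. LTB4 was measured by radioimmunoassay, and inhibition was taken as the change from the pre-dose LTB4 value. DA, the time from maximum inhibition to 50% of maximum, was read graphically from the plot of percent inhibition vs time.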

In data set [6] the target is T1, Polyunsaturated fatty acid 5-lipoxygenase (Homo sapiens). Briefly: Ex vivo inhibition of 5-lipoxygenase was determined by the measurement of A-23187-stimulated LTB4 production in dog blood at 24h, following intravenous administration at the dose of 1.0 mg/kg. In kind it is functional, organism-based. Also noted: dose 1 mg/kg. To be noted: Canis lupus familiaris, target entry is the homologue from another species. The method in brief: as §1

The target is the same in data set [7]. Briefly: Ex vivo inhibition of 5-lipoxygenase was determined by the measurement of A-23187-stimulated LTB4 production in dog blood at 0.08h, following intravenous administration at the dose of 1.0 mg/kg. The format is functional, organism-based. Also noted: dose 1 mg/kg. Conditions: Canis lupus familiaris, target entry is the homologue from another species. The method in brief:
as §1

Data set [8] has the same target. Briefly: Ex vivo inhibition of 5-lipoxygenase was determined by the measurement of A-23187-stimulated LTB4 production in dog blood at 6.0h, following intravenous administration at the dose of 1.0 mg/kg. In kind it is functional, organism-based. Also noted: dose 1 mg/kg. Conditions: Canis lupus familiaris, target entry is the homologue from another species. The method in brief:
as §1

A short description of data set [9]: Duration of action of 5-LO was defined as the period of time from maximum inhibition of A-23187-stimulated LTB4 formation to the time where 50% of maximum inhibition is reached. The method in brief: as §3
Data set [10] concerns the target T1, Polyunsaturated fatty acid 5-lipoxygenase (Homo sapiens). Briefly: Ex vivo inhibition of 5-LO was determined by the measurement of A-23187-stimulated LTB4 production in dog blood at 9.0h, following intravenous administration at the dose of 1.0 mg/kg. Also noted: dose 1 mg/kg. The format is functional, organism-based. Conditions: Canis lupus familiaris, target entry is the homologue from another species. The method in brief: as §1

For data set [11] the target is unchanged. Briefly: Ex vivo inhibition of 5-LO was determined by the measurement of A-23187-stimulated LTB4 production in dog blood at 24h, following intravenous administration at the dose of 1.0 mg/kg. To be noted: Canis lupus familiaris, target entry is the homologue from another species. In kind it is functional, organism-based. Also noted: dose 1 mg/kg. The method in brief: as §1

The target is the same in data set [12]. Briefly: Ex vivo inhibition of 5-LO was determined by the measurement of A-23187-stimulated LTB4 production in dog blood at 6.0h, following intravenous administration at the dose of 1.0 mg/kg. In kind it is functional, organism-based. Set-up: dose 1 mg/kg. Conditions: Canis lupus familiaris, target entry is the homologue from another species. The method in brief: as §1

The target is the same in data set [13]. Briefly: Ex vivo inhibition of 5-LO was determined by the measurement of A-23187-stimulated LTB4 production in dog blood at 3.0h, following intravenous administration at the dose of 1.0 mg/kg. Also noted: dose 1 mg/kg. Conditions: Canis lupus familiaris, target entry is the homologue from another species. The format is functional, organism-based. The method in brief: as §1

Data set [14] shares this target. Briefly: Ex vivo inhibition of 5-LO was determined by the measurement of A-23187-stimulated LTB4 production in dog blood at 1.0h, following intravenous administration at the dose of 1.0 mg/kg. The format is functional, organism-based. Also noted: dose 1 mg/kg. To be noted: Canis lupus familiaris, target entry is the homologue from another species. The method in brief: as §1

For data set [15] the target is unchanged. Briefly: Ex vivo inhibition of 5-LO was determined by the measurement of A-23187-stimulated LTB4 production in dog blood at 0.08h, following intravenous administration at the dose of 1.0 mg/kg. The format is functional, organism-based. Set-up: dose 1 mg/kg. Conditions: Canis lupus familiaris, target entry is the homologue from another species. The method in brief: as §1

For data set [16] the target is unchanged. Briefly: Ex vivo inhibition of 5-LO was determined by the measurement of A-23187-stimulated LTB4 production in dog blood at 0.25h, following intravenous administration at the dose of 1.0 mg/kg. In kind it is functional, organism-based. Also noted: dose 1 mg/kg. To be noted: Canis lupus familiaris, target entry is the homologue from another species. The method in brief: as §2

For data set [17] the target is unchanged. Briefly: Ex vivo inhibition of 5-LO was determined by the measurement of A-23187-stimulated LTB4 production in dog blood at 0.5h, following intravenous administration at the dose of 1.0 mg/kg. The format is functional, organism-based. Set-up: dose 1 mg/kg. To be noted: Canis lupus familiaris, target entry is the homologue from another species. The method in brief:
as §1

Molecules are shown by their SMILES. Several values for one entry are separate records, joined by “and”; a condition that tells them apart may be missing. Identical values can stand only once.

Turning to `NC(=O)N(O)CC1COc2ccc(Oc3ccccc3)cc2O1` (stereo unspecified), the inhibition (commonly how much of the control response was suppressed) in data set [1] worked out at 100%; in [2], 0%; in [3], 100%; in [4], 100%; in [6] it was 4%; in data set [7], 100%. In data set [8], the inhibition was 22%. Moreover, in [5], the Duration of action is 4 h.

For the compound `NC(=O)N(O)C[C@H]1COc2ccc(Oc3ccc(F)cc3)cc2O1`, the Duration of action in [9] worked out at 8.4 h.

In the case of `CNC(=O)N(O)CC1COc2ccc(Oc3ccccc3)cc2O1` (stereo unspecified), the inhibition in data set [1] stood at 98%; in data set [2], 9%; in data set [3], 74%; in data set [4], 100%; in [6] it was 0%; in data set [7], 100%. Also, the inhibition in data set [8] amounted to 0%. The same compound registered a Duration of action in [5] of 1.5 h.

Take `NC(=O)N(O)C[C@@H]1COc2ccc(Oc3ccc(F)cc3)cc2O1`: the inhibition in [10] came to 0%; in [1] it was 100%; in data set [11], 0%; in [3], 100%; in [4], 100%; in data set [7], 100%. Besides, in data set [12], the inhibition turned out to be 15%. In addition, the Duration of action in data set [5] is 3.8 h and 3.7 h.

Regarding `CC(c1cc2ccccc2s1)N(O)C(N)=O` (stereo unspecified) [ZILEUTON], the inhibition in data set [1] was determined as 91%; in [2] it was 47%; in data set [3], 87%; in data set [4] it was 94%; in data set [6], 27%; in data set [7], 96%. The compound also registered an inhibition in data set [8] of 56%. The Duration of action in data set [5] was 8.5 h and 9.8 h.

With `NC(=O)N(O)CC1COc2cc(Oc3ccccc3)ccc2O1` (stereo unspecified), the inhibition in data set [10] was determined as 9%; in data set [13] it was 14%; in [11] it was 2%; in data set [14] it was 98%; in [15] it was 100%; in [16] it was 100%. Besides, the inhibition in data set [17] is 100%; in data set [12], 1%. The compound also displayed a Duration of action in [5] of 1.7 h.

`NC(=O)N(O)CC1COc2ccc(Oc3ccc(F)cc3)cc2O1` (stereo unspecified): the inhibition in [1] was 94%; in [2], 34% and 48%; in data set [3], 92%; in [4], 98%; in data set [6] it was 17%; in [7], 94%. Also, the inhibition in data set [8] turned out to be 63%. Further, the Duration of action in data set [5] was 8.2 h and 8.5 h.

For `CCCCNC(=O)N(O)CC1COc2ccccc2O1` (stereo unspecified), the inhibition turned out to be 64% in data set [1]; 45% in data set [3]; 100% in data set [4]; 100% in [7]; 0% in data set [8]. The same compound registered a Duration of action in [5] of 0.7 h.
